The source of these data is ChEMBL document CHEMBL1139544, “Potent, orally active corticotropin-releasing factor receptor-1 antagonists containing a tricyclic pyrrolopyridine or pyrazolopyridine core” (J Med Chem, 2005).

pKi: −log10 of the molar value.

Series [1] has as its target T1, Corticotropin-releasing factor receptor 1 (Homo sapiens, UniProt P34998).
T1 sequence (P34998 whole entry): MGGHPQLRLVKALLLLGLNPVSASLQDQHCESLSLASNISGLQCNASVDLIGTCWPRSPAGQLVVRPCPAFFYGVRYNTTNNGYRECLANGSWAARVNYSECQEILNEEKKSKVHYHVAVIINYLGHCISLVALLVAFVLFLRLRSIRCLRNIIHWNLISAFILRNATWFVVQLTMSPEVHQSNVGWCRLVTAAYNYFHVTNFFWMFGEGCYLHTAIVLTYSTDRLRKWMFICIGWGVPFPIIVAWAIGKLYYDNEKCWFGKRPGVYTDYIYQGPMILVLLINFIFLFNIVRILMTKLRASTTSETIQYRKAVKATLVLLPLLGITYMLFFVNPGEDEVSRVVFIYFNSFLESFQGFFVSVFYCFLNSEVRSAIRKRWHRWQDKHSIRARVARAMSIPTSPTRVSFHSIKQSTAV
The experiment in a line: Inhibition of [125I]sauvagine binding to corticotropin releasing factor receptor 1 expressed in LtK- cells; Not active (<30% inhibition at 10 uM). Format: cell-based.

Series [2] deals with T1, Corticotropin-releasing factor receptor 1. The experiment in a line: Inhibition of [125I]sauvagine binding to corticotropin releasing factor receptor 1 expressed in LtK- cells. Type of series: cell-based.
Series [3] is described as follows: Half life in rat following administration of 10 mg/kg, p.o. and 10 mg/kg, i.v. Type of series: ADME, organism-based. The conditions noted are these: in vivo. Summed up:
(§1)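 Male Sprague Dawley rats were given one compound intravenously via tail vein and by oral gavage (N = 3/time point), dosed in purified water at 2 mL/kg. Terminal blood and brain were taken at set times for composite sampling. Plasma was acetonitrile-precipitated and analysed by LC-MS/MS (LLOQ 5 ng/mL). Parameters came from a noncompartmental model.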

For series [4], the target named is Corticotropin releasing factor receptor (Rattus norvegicus, UniProt P47866+P35353). The series can be described thus: Inhibition of corticotropin releasing factor stimulated adrenocorticotropic hormone release from rat pituitary cells. Format: functional, cell-based. The conditions noted are these: pituitary gland cell. Summed up: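 Pituitaries from 7-week-old female Sprague Dawley rats were digested with collagenase and plated at 40 000 cells/well in 3% FCS/BBM-T for 2-3 days. Compound (1 pM–1 µM) was added with 0.5 nM r/hCRF for 4 h at 37 °C. ACTH in the medium was measured by RIA, and IC50 was obtained by nonlinear curve fitting.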

Series [5] in a line: Volume of distribution in rat following administration of 10 mg/kg, p.o. and 10 mg/kg, i.v. Type of series: ADME, organism-based. The conditions noted are these: in vivo, iv. Summed up: as §1
The nature of series [6]: Total body clearance in rat following administration of 10 mg/kg, p.o. and 10 mg/kg, i.v. Format: ADME, organism-based. The note with it: in vivo, iv. An outline of the steps: as §1
Series [7] in a line: Bioavailability in rat (dose 10 mg/kg p.o. and 10 mg/kg, i.v.). Type of series: ADME, organism-based. The conditions noted are these: in vivo, po. Summed up:
as §1

Series [8] can be described thus: Half life in rat following administration of 10 mg/kg, p.o. and 10 mg/kg i.v. Type of series: ADME, organism-based. The conditions noted are these: in vivo. Summed up:
as §1

The nature of series [9]: Total body clearance in rat following administration of 10 mg/kg, p.o. and 10 mg/kg i.v. The note with it: in vivo, iv. Type of series: ADME, organism-based. Summed up:
as §1

Series [10] is described as follows: Bioavailability in rat following administration of 10 mg/kg, p.o. and 10 mg/kg i.v. Format: ADME, organism-based. The note with it: in vivo, po. Summed up: as §1
The nature of series [11]: Bioavailability in rat following administration of 10 mg/kg, p.o. and 5 mg/kg, i.v. Type of series: ADME, organism-based. The conditions noted are these: in vivo, po. An outline of the steps: as §1
A short description of series [12]: Total body clearance in rat following administration of 10 mg/kg, p.o. and 5 mg/kg, i.v. Type of series: ADME, organism-based. The note with it: in vivo, iv. An outline of the steps:
as §1

The nature of series [13]: Volume of distribution in rat following administration of 10 mg/kg, p.o. and 5 mg/kg, i.v. Type of series: ADME, organism-based. The conditions noted are these: in vivo, iv. An outline of the steps: as §1
A short description of series [14]: Half life in rat following administration of 10 mg/kg, p.o. and 5 mg/kg, i.v. The conditions noted are these: in vivo. Format: ADME, organism-based. Summed up: as §1
A short description of series [15]: Total body clearance in rat following administration of 2 mg/kg, p.o. and 1 mg/kg, i.v. The note with it: in vivo, iv. Type of series: ADME, organism-based. An outline of the steps:
(§2)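 Cassette study in male Sprague Dawley rats: five compounds were co-administered at 2 mg/kg po (gavage) and by tail-vein iv (N = 3/time point), in purified water at 2 mL/kg. Composite terminal plasma sampling was used. Plasma was acetonitrile-precipitated for LC-MS/MS (LLOQ 5 ng/mL). Parameters came from a noncompartmental model.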

The nature of series [16]: Volume of distribution in rat following administration of 2 mg/kg, p.o. and 1 mg/kg, i.v. Type of series: ADME, organism-based. The note with it: in vivo, iv. An outline of the steps: as §2
The nature of series [17]: Half life in rat following administration of 2 mg/kg, p.o. and 1 mg/kg, i.v. Format: ADME, organism-based. The conditions noted are these: in vivo. An outline of the steps: as §2
The nature of series [18]: Bioavailability in rat (dose 2 mg/kg p.o. and 1 mg/kg, i.v.). Type of series: ADME, organism-based. The conditions noted are these: in vivo, po. An outline of the steps: as §2

Regarding `CCCC(CCC)N1CCc2c3c1cc(C)nc3nn2-c1ccc(Cl)cc1Cl`, in series [1], the Ki entry is reported as “Not Active”.
What is called pKi is the negative decadic logarithm of the Ki, by convention in mol/L. Low readings indicate a high Ki, high ones a low Ki. Compound `CCCC(CCC)N1CCc2cn(-c3ccc(C)cc3)c3nc(C)cc1c23` showed a pKi in series [2] of 7.52.
Same read-out and setting: then `CCCC(CCC)N1CCc2cn(Cc3ccc(Cl)cc3C)c3nc(C)cc1c23`, with 5.72; and `CCC(COC)N1CCc2cn(-c3ccc(Cl)cc3C#N)c3nc(C)cc1c23` (stereo unspecified), with 7.40; and `COCC(COC)N1CCc2cn(-c3ccc(Cl)cc3C#N)c3nc(C)cc1c23`, with 6.92.
The same measure, in the same setting: then `CCCC(CCC)N1CCc2cn(-c3ccccc3OC)c3nc(C)cc1c23`, with 7.26.
The same measure, in the same setting: then `CCC(CC)N1CCc2cn(-c3ccc(Cl)cc3C#N)c3nc(C)cc1c23`, with 7.21.
As usually defined, the half-life is how long it takes for the measured level to halve. A low value points to rapid decline. As usually defined, the IC50 is the concentration that inhibits the measured activity by half. A high value points to weaker potency. For orientation: bioavailability means dose-corrected exposure relative to a reference, in per cent. In series [3], `CCCC(CCC)N1CCc2cn(-c3ccc(S(C)(=O)=O)cc3Cl)c3nc(C)cc1c23` had a half-life of 5 h. Moreover, in series [2], the negative logarithm of the Ki (pKi) was 7.89. The compound further displayed an IC50 in series [4] of 250 nM. The compound further showed a Vd in series [5] of 66 L/kg. Further, in series [6], the clearance stood at 152 mL/min/kg. Moreover, the bioavailability in [7] was found to be 74%.
Turning to `CCCC(CCC)N1CCc2cn(-c3ccc(OC)cc3C)c3nc(C)cc1c23`, the half-life in series [3] is 5.7 h. Also, in series [2], the pKi was 8.19. The compound further displayed an IC50 in series [4] of 39 nM. Also, the Vd in series [5] worked out at 53 L/kg. For the same compound, the clearance in series [6] stood at 107 mL/min/kg. Moreover, the bioavailability in series [7] was found to be 18%.
For `CCCC(CCC)N1CCc2cn(-c3ccc(C)cc3Cl)c3nc(C)cc1c23`, in series [8], the half-life was 6.3 h. In series [9], this compound yielded a clearance of 70 mL/min/kg. In addition, the pKi in series [2] was 8.46. The compound also gave a bioavailability in series [10] of 24%. Besides, the IC50 in [4] was 14 nM. Further, the Vd in series [5] amounted to 38 L/kg.
`CCCC(CCC)N1CCc2cn(-c3ccc(OC)nc3OC)c3nc(C)cc1c23` had a half-life in [3] of 10 h. In [2], this compound gave a pKi of 8.27. The IC50 in [4] is 29 nM. This compound had a Vd in series [5] of 62 L/kg. This compound showed a clearance in series [6] of 70 mL/min/kg. Further, the bioavailability in series [7] is 50%.
As for `CCCC(CCC)N1CCc2nn(-c3ccc(Cl)cc3Cl)c3nc(C)cc1c23`, the bioavailability in series [11] is 7%. In series [2], this compound had a pKi of 8.54. Besides, in [12], the clearance is 43 mL/min/kg. This compound also had an IC50 in [4] of 6.8 nM. In [13], this compound had a Vd of 44 L/kg. The half-life in series [14] is 12 h.
As to `CCCC(CCC)N1CCc2cn(-c3ccc(Cl)cc3Cl)c3nc(C)cc1c23`, the pKi in series [2] is 8.38.
The same measure, in the same setting: as for `CCCC(CCC)N1CCc2cn(-c3ccc(Cl)cc3C#N)c3nc(C)cc1c23`, the figure is 7.89.
For `Cc1cc2c3c(cn(-c4ccc(Cl)cc4C#N)c3n1)CCN2C`, the Ki result in series [1] is “Not Active”.
In turn, `CCCCN1CCc2cn(-c3ccc(Cl)cc3C#N)c3nc(C)cc1c23` had a pKi in [2] of 7.31.
On the same count and under the same terms, then `CCCC(CCC)N1CCc2cn(-c3ccc(C#N)cc3Cl)c3nc(C)cc1c23`, with 8.14.
In the case of `CCC(COC)N1CCc2cn(-c3c(C)cc(Cl)cc3C)c3nc(C)cc1c23` (stereo unspecified), the clearance in series [15] came to 87 mL/min/kg. This compound also gave a negative-log Ki (pKi) in series [2] of 7.80. Also, the Vd in series [16] stood at 19 L/kg. In series [4], this compound displayed an IC50 of 27 nM. In addition, the half-life in series [17] is 2.5 h. In [18], this compound showed a bioavailability of 66%.
In turn, `CCC(CC)N1CCc2cn(-c3ccc(OC(F)(F)F)cc3C)c3nc(C)cc1c23` displayed a clearance in series [15] of 28 mL/min/kg. The pKi in series [2] is 8.22. The same compound returned a Vd in series [16] of 80 L/kg. This compound also showed an IC50 in series [4] of 48 nM. The half-life in series [17] is 33 h. The compound also returned a bioavailability in series [18] of 76%.
In series [2], `CCCC(CCC)N1CCc2cn(-c3cccc(OC)c3)c3nc(C)cc1c23` gave a pKi of 6.72.
Still for that read-out and setting: then `CCCCN(CC)c1nc(C)nc2c1c(C)c(C)n2-c1c(C)cc(C)cc1C` [ANTALARMIN], with 8.51.
